Calls of active or inactive are those of the source. No cut-off for these calls is given here.
Key:
[1] = tested on: PBMC; assay: Immunomodulatory activity in human PBMC assessed as induction of TNFalpha at 100 ug/ml after 24 hrs; assay type: functional, cell-based
How it was run: (§1)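 Human PBMCs plated at 5 × 10^6 cells/mL; compounds dissolved in PBS added at various concentrations, 37 °C for 24 h. Supernatant cytokines/chemokines quantified with human Luminex multiplex kit.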

[2] = tested on: PBMC; assay: Immunomodulatory activity in human PBMC assessed as induction of IL12 at 100 ug/ml after 24 hrs; assay type: functional, cell-based; how it was run: as §1
[3] = tested on: Splenocyte; assay: Immunomodulatory activity in C57BL/6 mouse splenocytes bearing TLR7 receptor assessed as IL12 release at 100 ug/ml after 24 hrs by ELISA; assay type: functional, cell-based
How it was run: (§2)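 C57BL/6 splenocytes in RPMI 1640 with 10% FBS, penicillin/streptomycin, 2 mM L-glutamine, plated at 5 × 10^6 cells/mL; compounds in PBS added, 37 °C for 24 h. Supernatant IL-12 and IL-6 by ELISA; representative of three independent experiments.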

[4] = biological target: T1, Toll-like receptor 9 (Mus musculus) (UniProt Q9EQU3); assay: Activation of mouse TLR9 expressed in HEK293 assessed as induction of NF-kappaB activity reporter gene assay; assay type: cell-based
T1 sequence (whole entry): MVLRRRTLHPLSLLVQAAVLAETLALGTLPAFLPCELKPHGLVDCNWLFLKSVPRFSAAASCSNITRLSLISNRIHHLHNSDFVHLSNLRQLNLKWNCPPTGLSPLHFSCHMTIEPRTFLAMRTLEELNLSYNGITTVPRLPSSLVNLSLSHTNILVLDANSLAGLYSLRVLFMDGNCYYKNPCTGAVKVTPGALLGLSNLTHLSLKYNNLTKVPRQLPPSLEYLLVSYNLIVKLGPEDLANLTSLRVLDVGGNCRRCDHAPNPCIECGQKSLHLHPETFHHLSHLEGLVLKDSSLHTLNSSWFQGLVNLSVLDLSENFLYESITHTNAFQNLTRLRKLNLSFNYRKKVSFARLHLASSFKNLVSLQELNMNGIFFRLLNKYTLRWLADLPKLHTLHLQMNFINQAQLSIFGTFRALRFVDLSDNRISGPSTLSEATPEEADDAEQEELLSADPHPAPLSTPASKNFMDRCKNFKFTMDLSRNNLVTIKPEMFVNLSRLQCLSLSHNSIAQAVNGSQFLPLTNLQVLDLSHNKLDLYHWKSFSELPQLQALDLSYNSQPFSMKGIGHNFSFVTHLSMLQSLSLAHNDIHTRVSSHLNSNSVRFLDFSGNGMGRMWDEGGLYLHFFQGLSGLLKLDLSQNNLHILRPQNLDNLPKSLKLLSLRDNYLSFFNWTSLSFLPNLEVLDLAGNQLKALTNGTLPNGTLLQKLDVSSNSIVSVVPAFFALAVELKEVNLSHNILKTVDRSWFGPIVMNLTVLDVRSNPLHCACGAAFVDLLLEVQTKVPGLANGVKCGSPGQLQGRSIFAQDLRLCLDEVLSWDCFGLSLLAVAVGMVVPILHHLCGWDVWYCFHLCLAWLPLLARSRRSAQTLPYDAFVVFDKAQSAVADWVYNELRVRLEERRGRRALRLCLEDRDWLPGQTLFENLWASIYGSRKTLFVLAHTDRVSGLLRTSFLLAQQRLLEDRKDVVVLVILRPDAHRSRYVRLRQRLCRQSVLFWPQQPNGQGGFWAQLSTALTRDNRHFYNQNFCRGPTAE

[5] = tested on: PBMC; assay: Immunomodulatory activity in human PBMC assessed as induction of IFN-alpha at 100 ug/ml after 24 hrs
[6] = tested on: Splenocyte; assay: Immunomodulatory activity in C57BL/6 mouse splenocytes bearing TLR7 receptor assessed as IL6 release at 100 ug/ml after 24 hrs by ELISA; assay type: functional, cell-based; how it was run: as §2
[7] = biological target: T2, Toll-like receptor 7 (Homo sapiens) (UniProt Q9NYK1); assay: Activation of human TLR7 expressed in HEK293XL assessed as fold induction of NF-kappaB activity at 50 ug/ml after 18 hrs by reporter gene assay relative to control
T2 sequence (whole entry): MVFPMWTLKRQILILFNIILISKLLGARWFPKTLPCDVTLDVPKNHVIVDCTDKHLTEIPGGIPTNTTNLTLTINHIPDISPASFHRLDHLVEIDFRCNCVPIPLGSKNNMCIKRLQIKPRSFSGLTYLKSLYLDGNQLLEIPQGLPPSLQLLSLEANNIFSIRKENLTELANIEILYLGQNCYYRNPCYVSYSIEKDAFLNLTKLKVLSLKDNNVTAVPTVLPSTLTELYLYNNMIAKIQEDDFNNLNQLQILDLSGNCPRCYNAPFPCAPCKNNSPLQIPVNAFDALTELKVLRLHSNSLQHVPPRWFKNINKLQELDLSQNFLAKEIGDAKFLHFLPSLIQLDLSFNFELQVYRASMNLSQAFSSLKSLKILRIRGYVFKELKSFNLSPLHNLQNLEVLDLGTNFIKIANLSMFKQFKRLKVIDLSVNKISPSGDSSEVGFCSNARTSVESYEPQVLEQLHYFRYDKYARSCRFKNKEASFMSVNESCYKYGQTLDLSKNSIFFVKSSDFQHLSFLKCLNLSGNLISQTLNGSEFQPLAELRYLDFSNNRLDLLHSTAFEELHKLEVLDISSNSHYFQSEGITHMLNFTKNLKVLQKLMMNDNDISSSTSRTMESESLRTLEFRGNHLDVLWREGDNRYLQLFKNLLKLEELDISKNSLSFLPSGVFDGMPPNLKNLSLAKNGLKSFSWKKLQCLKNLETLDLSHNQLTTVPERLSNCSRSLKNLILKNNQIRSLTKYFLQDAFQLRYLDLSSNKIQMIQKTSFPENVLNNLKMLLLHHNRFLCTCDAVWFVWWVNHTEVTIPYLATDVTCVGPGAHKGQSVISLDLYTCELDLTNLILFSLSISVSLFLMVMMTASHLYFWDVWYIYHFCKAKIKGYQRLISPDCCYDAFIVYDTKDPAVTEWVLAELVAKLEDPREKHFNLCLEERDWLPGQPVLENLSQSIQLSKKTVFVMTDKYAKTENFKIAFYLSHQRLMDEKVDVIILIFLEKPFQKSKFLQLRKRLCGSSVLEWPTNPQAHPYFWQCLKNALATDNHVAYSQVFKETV
How it was run: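 HEK293 cells stably expressing human TLR7 or TLR8, transiently transfected with SEAP reporter plasmid; medium replaced, SIMRA compounds added, 18 h incubation. Supernatant SEAP measured by QuantiBlue; expressed as fold increase in NF-κB activity over PBS control. Tabulated data at 50 μg/mL, representative of three independent experiments.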

[8] = biological target: Toll-like receptor 3 (Homo sapiens) (UniProt O15455); assay: Activation of human TLR3 expressed in HEK293 assessed as induction of NF-kappaB activity reporter gene assay; assay type: cell-based
[9] = species on record: Homo sapiens; assay: Ratio of human TLR7 activity to human TLR8 activity
How it was run: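 TLR7/TLR8 ratio computed from fold NF-κB (SEAP reporter) activation in HEK293 cells stably expressing human TLR7 versus TLR8, compounds at 50 μg/mL, 18 h exposure; representative of three independent experiments.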

Toll-like receptor 3 (Homo sapiens), sequence (O15455 whole entry): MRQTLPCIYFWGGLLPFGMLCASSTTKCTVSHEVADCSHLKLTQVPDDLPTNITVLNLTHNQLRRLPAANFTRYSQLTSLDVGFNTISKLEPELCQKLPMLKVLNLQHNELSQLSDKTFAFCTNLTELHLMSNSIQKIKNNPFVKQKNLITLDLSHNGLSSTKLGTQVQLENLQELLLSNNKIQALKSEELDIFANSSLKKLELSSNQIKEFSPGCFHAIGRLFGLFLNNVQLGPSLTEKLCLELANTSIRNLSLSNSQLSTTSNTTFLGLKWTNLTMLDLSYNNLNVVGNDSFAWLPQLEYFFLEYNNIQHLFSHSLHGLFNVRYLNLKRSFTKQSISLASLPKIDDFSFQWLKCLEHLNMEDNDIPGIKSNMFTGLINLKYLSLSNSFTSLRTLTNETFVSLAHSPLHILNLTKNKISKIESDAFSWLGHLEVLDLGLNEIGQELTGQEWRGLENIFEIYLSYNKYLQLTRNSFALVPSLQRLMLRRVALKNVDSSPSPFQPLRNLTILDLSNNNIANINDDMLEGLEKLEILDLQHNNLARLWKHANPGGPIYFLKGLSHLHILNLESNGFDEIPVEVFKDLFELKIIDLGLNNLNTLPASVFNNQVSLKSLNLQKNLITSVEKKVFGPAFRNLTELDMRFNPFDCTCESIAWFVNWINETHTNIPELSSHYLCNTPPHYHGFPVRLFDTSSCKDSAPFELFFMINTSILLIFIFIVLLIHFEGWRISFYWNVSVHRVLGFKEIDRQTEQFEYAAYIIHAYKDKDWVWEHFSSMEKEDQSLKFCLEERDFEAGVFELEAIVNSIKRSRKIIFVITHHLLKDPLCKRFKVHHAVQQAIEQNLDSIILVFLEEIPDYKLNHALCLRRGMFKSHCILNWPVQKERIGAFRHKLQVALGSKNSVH

Activity [3] | Activity [4] | Activity [6] | fold change (FC) [7] | Activity [8] | Ratio [9] | SMILES | Activity [1] [pg/mL] | Activity [2] [pg/mL] | IFN-alpha [5] [pg/mL]
Active | inactive | Active | 16.1 | inactive | 3.4 | Nc1ccn([C@@H]2O[C@H](COP(O)(=S)O[C@H]3[C@@H](O)[C@H](n4ccc(=O)[nH]c4=O)O[C@@H]3COP(O)(=S)O[C@H]3[C@@H](O)[C@H](n4ccc(=O)[nH]c4=O)O[C@@H]3COP(O)(=S)O[C@H]3[C@@H](O)[C@H](n4ccc(N)nc4=O)O[C@@H]3COP(O)(=S)O[C@H]3[C@@H](O)[C@H](n4ccc5c(=O)[nH]c(N)nc54)O[C@@H]3COP(O)(=S)O[C@H]3[C@@H](O)[C@H](n4ccc(=O)[nH]c4=O)O[C@@H]3COP(O)(=S)O[C@H]3[C@@H](O)[C@H](n4ccc(N)nc4=O)O[C@@H]3COP(O)(=S)O[C@H]3[C@@H](O)[C@H](n4ccc5c(=O)[nH]c(N)nc54)O[C@@H]3COP(O)(=S)O[C@H]3[C@@H](O)[C@H](n4ccc(=O)[nH]c4=O)O[C@@H]3CO)[C@@H](OP(O)(=S)OC[C@H]3O[C@@H](n4ccc(=O)[nH]c4=O)[C@H](O)[C@@H]3OP(O)(=S)OC[C@H]3O[C@@H](n4ccc5c(=O)[nH]c(N)nc54)[C@H](O)[C@@H]3OP(O)(=S)OCC(O)COP(O)(=S)O[C@H]3[C@@H](O)[C@H](n4ccc5c(=O)[nH]c(N)nc54)O[C@@H]3COP(O)(=S)O[C@H]3[C@@H](O)[C@H](n4ccc(=O)[nH]c4=O)O[C@@H]3COP(O)(=S)O[C@H]3[C@@H](O)[C@H](n4ccc(N)nc4=O)O[C@@H]3COP(O)(=S)O[C@H]3[C@@H](O)[C@H](n4ccc(=O)[nH]c4=O)O[C@@H]3COP(O)(=S)O[C@H]3[C@@H](O)[C@H](n4ccc(=O)[nH]c4=O)O[C@@H]3COP(O)(=S)O[C@H]3[C@@H](O)[C@H](n4ccc(N)nc4=O)O[C@@H]3COP(O)(=S)O[C@H]3[C@@H](O)[C@H](n4ccc5c(=O)[nH]c(N)nc54)O[C@@H]3COP(O)(=S)O[C@H]3[C@@H](O)[C@H](n4ccc(=O)[nH]c4=O)O[C@@H]3COP(O)(=S)O[C@H]3[C@@H](O)[C@H](n4ccc(N)nc4=O)O[C@@H]3COP(O)(=S)O[C@H]3[C@@H](O)[C@H](n4ccc5c(=O)[nH]c(N)nc54)O[C@@H]3COP(O)(=S)O[C@H]3[C@@H](O)[C@H](n4ccc(=O)[nH]c4=O)O[C@@H]3CO)[C@H]2O)c(=O)n1 (stereo partly specified) | 385 | 1110 | 385
 | inactive |  | 0.5 | inactive | 0.1 | Nc1ccn([C@@H]2O[C@H](COP(=O)(S)O[C@H]3[C@@H](O)[C@H](n4cnc5c(=O)[nH]c(N)nc54)O[C@@H]3COP(=O)(S)O[C@H]3[C@@H](O)[C@H](n4ccc(=O)[nH]c4=O)O[C@@H]3COP(=O)(S)OCCCO)[C@@H](OP(=O)(S)OC[C@H]3O[C@@H](n4ccc(=O)[nH]c4=O)[C@H](O)[C@@H]3OP(=O)(S)OC[C@H]3O[C@@H](n4cnc5c(=O)[nH]c(N)nc54)[C@H](O)[C@@H]3OP(=O)(S)OC[C@H]3O[C@@H](n4ccc(N)nc4=O)[C@H](O)[C@@H]3OP(=O)(S)OC[C@H]3O[C@@H](n4ccc(=O)[nH]c4=O)[C@H](O)[C@@H]3OP(=O)(S)OC[C@H]3O[C@@H](n4ccc(=O)[nH]c4=O)[C@H](O)[C@@H]3OP(=O)(S)OC[C@H]3O[C@@H](n4cnc5c(=O)[nH]c(N)nc54)[C@H](O)[C@@H]3OP(=O)(S)OC[C@H]3O[C@@H](n4ccc(=O)[nH]c4=O)[C@H](O)[C@@H]3OP(=O)(S)OC[C@H]3O[C@@H](n4cnc5c(=O)[nH]c(N)nc54)[C@H](O)[C@@H]3OP(=O)(S)OCC(O)COP(=O)(S)O[C@H]3[C@@H](O)[C@H](n4cnc5c(=O)[nH]c(N)nc54)O[C@@H]3COP(=O)(S)O[C@H]3[C@@H](O)[C@H](n4ccc(=O)[nH]c4=O)O[C@@H]3COP(=O)(S)O[C@H]3[C@@H](O)[C@H](n4cnc5c(=O)[nH]c(N)nc54)O[C@@H]3COP(=O)(S)O[C@H]3[C@@H](O)[C@H](n4ccc(=O)[nH]c4=O)O[C@@H]3COP(=O)(S)O[C@H]3[C@@H](O)[C@H](n4ccc(=O)[nH]c4=O)O[C@@H]3COP(=O)(S)O[C@H]3[C@@H](O)[C@H](n4ccc(N)nc4=O)O[C@@H]3COP(=O)(S)O[C@H]3[C@@H](O)[C@H](n4cnc5c(=O)[nH]c(N)nc54)O[C@@H]3COP(=O)(S)O[C@H]3[C@@H](O)[C@H](n4ccc(=O)[nH]c4=O)O[C@@H]3COP(=O)(S)O[C@H]3[C@@H](O)[C@H](n4ccc(N)nc4=O)O[C@@H]3COP(=O)(S)O[C@H]3[C@@H](O)[C@H](n4cnc5c(=O)[nH]c(N)nc54)O[C@@H]3COP(=O)(S)O[C@H]3[C@@H](O)[C@H](n4ccc(=O)[nH]c4=O)O[C@@H]3COP(=O)(S)OCCCO)[C@H]2O)c(=O)n1 (stereo partly specified) | 260 | 715 | 81.6

— ChEMBL document CHEMBL1154352, “Toll-like receptor 7 selective synthetic oligoribonucleotide agonists: synthesis and structure-activity relationship studies” (J Med Chem, 2009)
